Assay results: ChEMBL document CHEMBL3608276, “Phenolic Compounds from the Leaves and Twigs of Osteomeles schwerinae That Inhibit Rat Lens Aldose Reductase and Vessel Dilation in Zebrafish Larvae” (J Nat Prod, 2015)
pIC50: −log10 of the molar value.

Columns and labels:
Danio rerio [1] = species on record: Danio rerio; test: Toxicity in zebrafish embryo up to 20 uM; type: organism-based; conditions: in vivo
[2] = target: Aldo-keto reductase family 1 member B1 (Rattus norvegicus, UniProt P07943); test: Inhibition of Sprague-Dawley rat lense aldose reductase using DL-glyceraldehyde as substrate by spectrofluorometric analysis
In short: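 Crude enzyme from lenses of 8-week-old Sprague–Dawley rats (100–150 g), homogenized in 135 mM Na,K-phosphate pH 7.0 with 0.5 mM PMSF and 10 mM 2-mercaptoethanol; 100000g supernatant used. Reaction in 135 mM phosphate pH 7.0, 100 mM Li2SO4, 0.03 mM NADPH, 1 mM DL-glyceraldehyde at 37 °C, NADPH-started, HCl-stopped. NADP converted with NaOH/imidazole at 60 °C 10 min; fluorescence ex 360/em 460 nm. IC50 from log-concentration regression of remaining activity; 100 μM cutoff.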

Danio rerio [3] = species on record: Danio rerio; test: Reduction of high glucose-induced dilation of hyaloid-retinal vessel in flk:EGFP transgenic zebrafish embryo at 10 uM treated for day 3 to 6 postfertilization measured on day 6 by stereomicroscopic analysis relative to control; type: functional; parameters: scale not given: the % may be the effect or the level left
In short: (§1)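 flk:EGFP embryos, five per well at 3 dpf in egg water with 130 mM glucose, exposed to compound 3–6 dpf. Fixed in 4% paraformaldehyde at 6 dpf, lenses with vessels isolated by 3% trypsin (0.2 M Tris-HCl pH 7.8) 80 min at 37 °C. Hyaloid vessel diameter near the optic disc measured three times per lens, 10 larvae per group, triplicate; mean ± SEM, ANOVA/Dunnett versus high-glucose group.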

Danio rerio [4] = species on record: Danio rerio; test: Reduction of high glucose-induced dilation of hyaloid-retinal vessels in flk:EGFP transgenic zebrafish embryo at 20 uM treated for day 3 to 6 postfertilization measured on day 6 by stereomicroscopic analysis relative to control; type: functional; parameters: scale not given: the % may be the effect or the level left; in short: as §1

## COc1cc(OC)cc(-c2ccc(O)c(O[C@@H]3O[C@H](CO)[C@@H](O)[C@H](O)[C@H]3O)c2)c1
Danio rerio [1]
  Activity: Non-toxic
[2]
  pIC50: 5.42

## COc1cc(O)cc(-c2ccc(O)c(O)c2)c1
Danio rerio [1]
  Activity: Non-toxic
Danio rerio [3]
  Activity: 95%
Danio rerio [4]
  Activity: 99%
[2]
  pIC50: 4.86

## COc1cc([C@H]2O[C@H](c3cc(OC)c(O)c(OC)c3)[C@@H](CO)[C@@H]2CO)cc(OC)c1O [HUAZHONGILEXIN]
[2]
  pIC50: < 4.00

## COc1cc([C@H]2O[C@H](c3cc(OC)c(O)c(OC)c3)[C@@H](CO[C@@H]3O[C@@H](C)[C@H](O)[C@@H](O)[C@H]3O)[C@@H]2CO)cc(OC)c1O
[2]
  pIC50: < 4.00

## COc1cc(O[C@@H]2O[C@H](CO)[C@@H](O)[C@H](O)[C@H]2O)cc(-c2ccc(O)c(O)c2)c1
Danio rerio [1]
  Activity: Non-toxic
[2]
  pIC50: 5.25

## O=C(O)CC1(CC(=O)O)CCCC1
[2]
  pIC50: 4.54
